Measurements reported in ChEMBL document CHEMBL5705905, “Pharmacological targeting of kinases MST1 and MST2 augments tissue repair and regeneration” (Sci Transl Med, 2016).
Calls of active or inactive are those of the source. The rule behind the calls is not given here.

Legend:
[1] = target: T1, Serine/threonine-protein kinase 4 (Homo sapiens, UniProt Q13043); assay: Inhibition of Flag-tagged full-length MST1 (unknown origin) transfected in HEK293T cells assessed as MOB1a phosphorylation level incubated for 3 hrs by immunoblot analysis
T1 sequence (Q13043 whole entry): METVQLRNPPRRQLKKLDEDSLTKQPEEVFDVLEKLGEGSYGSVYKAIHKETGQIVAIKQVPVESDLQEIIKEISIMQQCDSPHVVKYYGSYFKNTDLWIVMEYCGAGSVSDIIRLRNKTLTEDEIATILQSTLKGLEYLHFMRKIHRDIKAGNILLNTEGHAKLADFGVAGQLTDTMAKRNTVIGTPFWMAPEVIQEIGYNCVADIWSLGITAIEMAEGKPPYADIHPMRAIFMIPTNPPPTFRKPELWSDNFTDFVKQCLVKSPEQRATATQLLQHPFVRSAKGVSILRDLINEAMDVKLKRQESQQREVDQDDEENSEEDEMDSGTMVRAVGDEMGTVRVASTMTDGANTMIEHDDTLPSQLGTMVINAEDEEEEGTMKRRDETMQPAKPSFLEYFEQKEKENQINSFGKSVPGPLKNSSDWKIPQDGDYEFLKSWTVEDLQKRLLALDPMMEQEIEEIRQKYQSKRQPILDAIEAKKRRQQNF

[2] = target: RAC-beta serine/threonine-protein kinase (Homo sapiens) (UniProt P31751); assay: Inhibition of AKT2 (unknown origin) assessed as remaining activity at 1 uM by Kinome scan method relative to control
Summary of the method: (§1)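 Active-site-dependent competition-binding (KINOMEscan) panel of 468 kinases, test compound at 1 μM (from a 10 mM DMSO stock). Read-out is ctrl% = (test signal − positive control signal)/(negative control signal − positive control signal) × 100. DMSO is the negative control (100%) and a control compound is the positive control (0%). Lower ctrl% means tighter binding.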

[3] = target: Mitogen-activated protein kinase 6 (Homo sapiens) (UniProt Q16659); assay: Inhibition of ERK3 (unknown origin) assessed as remaining activity at 1 uM by Kinome scan method relative to control
[4] = target: Receptor-type tyrosine-protein kinase FLT3 (Homo sapiens) (UniProt P36888); assay: Inhibition of FLT3-autoinnibited (unknown origin) assessed as remaining activity at 1 uM by Kinome scan method relative to control
[5] = target: Insulin receptor (Homo sapiens) (UniProt P06213); assay: Inhibition of INSR (unknown origin) assessed as remaining activity at 1 uM by Kinome scan method relative to control
[6] = system: Mast/stem cell growth factor receptor Kit (Homo sapiens), P10721 [V559D]; assay: Inhibition of KIT V559D mutant (unknown origin) assessed as remaining activity at 1 uM by Kinome scan method relative to control
[7] = system: Mast/stem cell growth factor receptor Kit (Homo sapiens), P10721 [V559D,T670I]; assay: Inhibition of KIT V559D/T670I mutant (unknown origin) assessed as remaining activity at 1 uM by Kinome scan method relative to control
[8] = target: Serine/threonine-protein kinase LATS2 (Homo sapiens) (UniProt Q9NRM7); assay: Inhibition of LATS2 (unknown origin) assessed as remaining activity at 1 uM by Kinome scan method relative to control
[9] = target: Mitogen-activated protein kinase kinase kinase 15 (Homo sapiens) (UniProt Q6ZN16); assay: Inhibition of MAP3K15 (unknown origin) assessed as remaining activity at 1 uM by Kinome scan method relative to control
[10] = target: Myosin light chain kinase family member 4 (Homo sapiens) (UniProt Q86YV6); assay: Inhibition of MYLK4 (unknown origin) assessed as remaining activity at 1 uM by Kinome scan method relative to control
Summary of the method: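 KINOMEscan active-site competition binding assay at 1 μM against 468 kinases. Ctrl% = (test − positive control)/(negative control DMSO − positive control) × 100; lower values mean tighter binding.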

[11] = target: 3-phosphoinositide-dependent protein kinase 1 (Homo sapiens) (UniProt O15530); assay: Inhibition of PDPK1 (unknown origin) assessed as remaining activity at 1 uM by Kinome scan method relative to control
[12] = target: Phosphatidylinositol 4,5-bisphosphate 3-kinase catalytic subunit beta isoform (Homo sapiens) (UniProt P42338); assay: Inhibition of PIK3CB (unknown origin) assessed as remaining activity at 1 uM by Kinome scan method relative to control
[13] = target: 1-phosphatidylinositol 3-phosphate 5-kinase (Homo sapiens) (UniProt Q9Y2I7); assay: Inhibition of PIKFYVE (unknown origin) assessed as remaining activity at 1 uM by Kinome scan method relative to control
[14] = target: cAMP-dependent protein kinase catalytic subunit beta (Homo sapiens) (UniProt P22694); assay: Inhibition of PKAC-beta (unknown origin) assessed as remaining activity at 1 uM by Kinome scan method relative to control
[15] = target: Ribosomal protein S6 kinase alpha-5 (Homo sapiens) (UniProt O75582); assay: Inhibition of C-terminal kinase domain RPS6KA5 (unknown origin) assessed as remaining activity at 1 uM by Kinome scan method relative to control; summary of the method: as §1
[16] = target: STE20-like serine/threonine-protein kinase (Homo sapiens) (UniProt Q9H2G2); assay: Inhibition of SLK (unknown origin) assessed as remaining activity at 1 uM by Kinome scan method relative to control
[17] = target: Transient receptor potential cation channel subfamily M member 6 (Homo sapiens) (UniProt Q9BX84); assay: Inhibition of TRPM6 (unknown origin) assessed as remaining activity at 1 uM by Kinome scan method relative to control
[18] = target: Wee1-like protein kinase 2 (Homo sapiens) (UniProt P0C1S8); assay: Inhibition of WEE2 (unknown origin) assessed as remaining activity at 1 uM by Kinome scan method relative to control
[19] = target: Serine/threonine-protein kinase WNK1 (Homo sapiens) (UniProt Q9H4A3); assay: Inhibition of WNK1 (unknown origin) assessed as remaining activity at 1 uM by Kinome scan method relative to control
[20] = target: Serine/threonine-protein kinase DCLK1 (Homo sapiens, UniProt O15075); assay: Binding affinity to DCAMKL1 (unknown origin) assessed as dissociation constant
RAW264.7 = assay: Inhibition of MST1/2 (unknown origin) in mouse RAW264.7 cells assessed as H2O2 stimulated MOB1 phosphorylation level at 1 to 3 uM by immunoblot analysis; assay type: cell-based; conditions: dose 1-3 µM
Mus musculus [21] = assay: In vivo inhibition of MST1/2 in mouse assessed as MOB1 phosphorylation level at 1 mg/kg, ip administration and measured after between 1.5 to 6 hrs by immunoblot analysis; assay type: functional, organism-based; conditions: time 1.5-6 hrs
Summary of the method: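 Wild-type mice received 1 mg/kg intraperitoneally, with vehicle of 0.1% citric acid aqueous solution containing 20% Kolliphor HS 15. Livers were harvested over 0–12 h and lysates immunoblotted for p-MOB1 and p-YAP, normalized to control. Means ± SD, n = 3.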

Mus musculus [22] = assay: Anti-colitis activity against DSS-induced mouse assessed as high Ki67-positive proliferating cells at 1 mg/kg, ip administrated daily for 8 days by IHC staining; assay type: functional, organism-based; conditions: Colon, time 8.0 day
Summary of the method: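 Wild-type mice received oral DSS for 7 days with vehicle or 1 mg/kg daily. Colon sections were stained by IHC for YAP, BrdU and Ki67, and positive cells were quantified per animal. Means ± SD, n = 10, Student's t test.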

Chain of Mast/stem cell growth factor receptor Kit (Homo sapiens), P10721 [V559D,T670I] (P10721 whole entry V559D/T670I): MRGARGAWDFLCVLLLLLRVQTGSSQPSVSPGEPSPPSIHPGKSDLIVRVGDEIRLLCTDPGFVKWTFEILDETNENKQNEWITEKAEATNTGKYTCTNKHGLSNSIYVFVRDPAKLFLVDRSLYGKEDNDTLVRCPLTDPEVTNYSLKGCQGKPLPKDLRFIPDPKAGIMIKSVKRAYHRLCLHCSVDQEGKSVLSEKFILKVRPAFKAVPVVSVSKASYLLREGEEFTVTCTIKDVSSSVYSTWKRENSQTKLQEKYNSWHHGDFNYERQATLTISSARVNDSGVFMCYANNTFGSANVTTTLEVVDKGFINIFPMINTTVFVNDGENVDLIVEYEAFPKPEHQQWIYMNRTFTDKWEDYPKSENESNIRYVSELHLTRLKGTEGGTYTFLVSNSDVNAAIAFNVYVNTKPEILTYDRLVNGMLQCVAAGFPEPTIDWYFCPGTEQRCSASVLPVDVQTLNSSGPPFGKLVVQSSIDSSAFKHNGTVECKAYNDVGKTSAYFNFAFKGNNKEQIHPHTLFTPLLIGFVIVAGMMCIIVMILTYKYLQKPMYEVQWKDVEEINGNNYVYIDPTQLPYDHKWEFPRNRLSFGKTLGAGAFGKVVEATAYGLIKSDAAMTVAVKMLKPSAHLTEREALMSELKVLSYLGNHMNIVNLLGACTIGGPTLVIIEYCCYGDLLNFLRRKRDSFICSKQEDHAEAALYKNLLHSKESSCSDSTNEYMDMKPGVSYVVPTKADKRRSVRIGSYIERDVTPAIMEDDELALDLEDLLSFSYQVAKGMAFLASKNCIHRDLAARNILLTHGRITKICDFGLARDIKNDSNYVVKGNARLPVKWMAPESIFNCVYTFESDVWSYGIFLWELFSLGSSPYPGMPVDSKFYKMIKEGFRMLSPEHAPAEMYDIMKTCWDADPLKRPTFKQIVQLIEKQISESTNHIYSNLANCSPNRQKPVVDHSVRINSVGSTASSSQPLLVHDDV
Chain of STE20-like serine/threonine-protein kinase (Homo sapiens) (Q9H2G2 whole entry, looked up): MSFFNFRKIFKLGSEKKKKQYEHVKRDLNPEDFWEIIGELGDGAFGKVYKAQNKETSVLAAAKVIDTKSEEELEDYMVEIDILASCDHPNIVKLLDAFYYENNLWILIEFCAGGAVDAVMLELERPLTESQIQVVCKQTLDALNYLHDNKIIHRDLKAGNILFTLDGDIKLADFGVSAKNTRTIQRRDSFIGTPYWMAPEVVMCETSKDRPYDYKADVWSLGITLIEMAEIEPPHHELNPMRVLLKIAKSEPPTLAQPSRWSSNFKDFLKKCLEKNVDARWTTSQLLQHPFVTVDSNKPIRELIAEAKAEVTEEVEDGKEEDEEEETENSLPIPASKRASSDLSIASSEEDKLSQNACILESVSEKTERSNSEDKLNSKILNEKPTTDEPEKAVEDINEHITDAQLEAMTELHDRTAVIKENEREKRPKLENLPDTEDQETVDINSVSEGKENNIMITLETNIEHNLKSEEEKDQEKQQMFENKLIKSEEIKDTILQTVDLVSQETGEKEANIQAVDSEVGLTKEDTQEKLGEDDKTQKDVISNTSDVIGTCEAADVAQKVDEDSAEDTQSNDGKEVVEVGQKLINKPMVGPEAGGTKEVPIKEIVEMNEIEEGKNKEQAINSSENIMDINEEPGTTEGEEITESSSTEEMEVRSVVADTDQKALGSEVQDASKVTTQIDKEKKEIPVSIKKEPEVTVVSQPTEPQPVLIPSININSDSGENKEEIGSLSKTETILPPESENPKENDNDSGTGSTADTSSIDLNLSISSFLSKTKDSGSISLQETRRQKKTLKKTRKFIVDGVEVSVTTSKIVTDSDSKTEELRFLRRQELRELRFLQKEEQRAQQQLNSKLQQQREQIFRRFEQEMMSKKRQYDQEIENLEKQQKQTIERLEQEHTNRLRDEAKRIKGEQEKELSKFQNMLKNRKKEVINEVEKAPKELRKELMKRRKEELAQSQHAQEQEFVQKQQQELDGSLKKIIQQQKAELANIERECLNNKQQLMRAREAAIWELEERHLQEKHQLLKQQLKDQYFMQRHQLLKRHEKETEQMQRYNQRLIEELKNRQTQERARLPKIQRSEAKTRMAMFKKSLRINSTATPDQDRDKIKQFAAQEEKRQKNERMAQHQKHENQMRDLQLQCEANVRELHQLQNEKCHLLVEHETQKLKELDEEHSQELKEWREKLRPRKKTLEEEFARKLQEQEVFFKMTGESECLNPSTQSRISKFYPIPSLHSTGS
Chain of Myosin light chain kinase family member 4 (Homo sapiens) (Q86YV6 whole entry): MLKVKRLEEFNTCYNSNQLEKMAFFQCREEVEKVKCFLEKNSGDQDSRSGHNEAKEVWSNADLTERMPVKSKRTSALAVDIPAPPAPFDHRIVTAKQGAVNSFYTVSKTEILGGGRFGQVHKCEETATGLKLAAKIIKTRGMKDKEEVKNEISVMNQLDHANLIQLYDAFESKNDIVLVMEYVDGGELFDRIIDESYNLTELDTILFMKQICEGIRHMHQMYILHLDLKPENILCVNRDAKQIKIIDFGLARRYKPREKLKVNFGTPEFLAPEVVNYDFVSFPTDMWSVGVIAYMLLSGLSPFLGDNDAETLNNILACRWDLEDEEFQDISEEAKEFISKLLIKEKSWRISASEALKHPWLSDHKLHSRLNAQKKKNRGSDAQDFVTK
Chain of Ribosomal protein S6 kinase alpha-5 (Homo sapiens) (O75582 whole entry, looked up, the tested form may be a part): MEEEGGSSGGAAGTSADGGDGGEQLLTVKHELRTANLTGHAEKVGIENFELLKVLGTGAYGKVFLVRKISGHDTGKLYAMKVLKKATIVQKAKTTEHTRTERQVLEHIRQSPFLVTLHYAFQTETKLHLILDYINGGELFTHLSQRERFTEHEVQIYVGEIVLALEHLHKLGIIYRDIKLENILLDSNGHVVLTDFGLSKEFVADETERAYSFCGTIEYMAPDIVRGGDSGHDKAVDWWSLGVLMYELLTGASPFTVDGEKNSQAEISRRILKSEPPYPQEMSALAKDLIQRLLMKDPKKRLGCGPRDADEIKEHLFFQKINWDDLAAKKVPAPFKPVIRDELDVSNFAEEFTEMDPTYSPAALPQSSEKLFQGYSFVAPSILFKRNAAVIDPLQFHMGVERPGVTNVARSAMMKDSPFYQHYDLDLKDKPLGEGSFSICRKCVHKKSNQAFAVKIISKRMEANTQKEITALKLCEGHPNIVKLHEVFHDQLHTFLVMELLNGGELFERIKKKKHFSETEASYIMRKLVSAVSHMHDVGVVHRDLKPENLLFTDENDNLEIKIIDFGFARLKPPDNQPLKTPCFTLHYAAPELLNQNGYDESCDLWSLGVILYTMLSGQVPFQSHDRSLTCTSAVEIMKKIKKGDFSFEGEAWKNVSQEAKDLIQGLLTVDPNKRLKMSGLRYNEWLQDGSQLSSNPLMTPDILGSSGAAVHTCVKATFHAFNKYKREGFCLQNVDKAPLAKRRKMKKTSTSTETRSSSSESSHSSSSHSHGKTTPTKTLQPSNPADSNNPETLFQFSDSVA
Chain of Serine/threonine-protein kinase DCLK1 (O15075 whole entry): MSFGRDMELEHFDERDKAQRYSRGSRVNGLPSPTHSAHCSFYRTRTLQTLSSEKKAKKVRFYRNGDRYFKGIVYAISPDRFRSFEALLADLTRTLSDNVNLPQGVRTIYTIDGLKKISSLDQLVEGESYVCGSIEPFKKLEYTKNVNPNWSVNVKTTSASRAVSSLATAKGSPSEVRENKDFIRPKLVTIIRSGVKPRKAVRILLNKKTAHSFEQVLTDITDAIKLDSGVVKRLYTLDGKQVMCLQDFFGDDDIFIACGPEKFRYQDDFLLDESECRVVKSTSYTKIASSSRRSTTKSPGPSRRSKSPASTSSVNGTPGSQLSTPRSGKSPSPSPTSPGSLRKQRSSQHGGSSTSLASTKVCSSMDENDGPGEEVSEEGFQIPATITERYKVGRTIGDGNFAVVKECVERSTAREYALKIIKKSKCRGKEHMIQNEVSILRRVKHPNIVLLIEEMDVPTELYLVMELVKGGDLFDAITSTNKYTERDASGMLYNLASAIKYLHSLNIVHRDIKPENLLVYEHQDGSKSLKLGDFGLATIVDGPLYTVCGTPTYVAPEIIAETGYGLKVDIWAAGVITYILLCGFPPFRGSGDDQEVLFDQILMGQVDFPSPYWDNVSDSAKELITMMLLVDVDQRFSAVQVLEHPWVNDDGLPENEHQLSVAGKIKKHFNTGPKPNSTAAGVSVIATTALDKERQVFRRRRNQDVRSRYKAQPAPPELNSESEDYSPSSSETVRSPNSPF
Chain of Mitogen-activated protein kinase 6 (Homo sapiens) (Q16659 whole entry): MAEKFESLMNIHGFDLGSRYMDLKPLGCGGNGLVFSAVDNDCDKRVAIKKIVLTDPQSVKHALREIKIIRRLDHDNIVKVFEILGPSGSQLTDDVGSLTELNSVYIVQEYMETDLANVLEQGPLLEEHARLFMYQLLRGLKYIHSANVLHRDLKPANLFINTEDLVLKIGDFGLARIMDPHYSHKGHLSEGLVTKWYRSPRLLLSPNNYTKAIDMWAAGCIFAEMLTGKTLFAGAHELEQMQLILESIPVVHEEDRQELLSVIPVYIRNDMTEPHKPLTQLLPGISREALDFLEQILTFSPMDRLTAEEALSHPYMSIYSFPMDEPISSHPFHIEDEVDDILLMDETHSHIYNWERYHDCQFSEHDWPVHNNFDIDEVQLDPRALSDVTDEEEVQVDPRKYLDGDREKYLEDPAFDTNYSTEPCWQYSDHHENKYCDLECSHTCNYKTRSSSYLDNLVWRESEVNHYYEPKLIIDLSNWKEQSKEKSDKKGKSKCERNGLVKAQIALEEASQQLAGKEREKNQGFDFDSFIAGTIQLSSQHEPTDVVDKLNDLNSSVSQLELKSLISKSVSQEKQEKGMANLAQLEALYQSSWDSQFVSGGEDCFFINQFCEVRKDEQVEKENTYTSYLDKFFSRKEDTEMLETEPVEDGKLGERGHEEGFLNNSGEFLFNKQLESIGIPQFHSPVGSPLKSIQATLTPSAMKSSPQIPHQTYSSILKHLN
Chain of Mast/stem cell growth factor receptor Kit (Homo sapiens), P10721 [V559D] (P10721 whole entry V559D): as the sequence (P10721 whole entry V559D/T670I) above, with I670T counted along it

CN1C(=O)c2sccc2N(C)c2nc(Nc3ccc(S(N)(=O)=O)cc3)ncc21
IC50 [1]: 71.1 nM | Activity [2]: 100% | Activity [3]: 100% | Activity [4]: 100% | Activity [5]: 98% | Activity [6]: 97% | Activity [7]: 88% | Activity [8]: 100% | Activity [9]: 67% | Activity [10]: 89% | Activity [11]: 100% | Activity [12]: 72% | Activity [13]: 64% | Activity [14]: 80% | Activity [15]: 81% | Activity [16]: 100% | Activity [17]: 94% | Activity [18]: 91% | Activity [19]: 97% | Kd [20]: 25 nM | inhibition (RAW264.7): Active | inhibition (Mus musculus [21]): Active | Activity (Mus musculus [22]): Active
